The record followed here is the array DNA melting data of Ke et al. (doi:10.1101/2024.01.08.574731).

The nature of data set [1]: folding enthalpy; higher = less favourable; fluorescence melt of hairpins on a sequencing array, two-state fit. The conditions noted are these: sodium 0.088 M. In outline: (§1)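 On a sequenced MiSeq flow cell, library hairpins with annealed Cy3 and quencher oligos were imaged for Cy3 fluorescence in 2.5 °C steps up to 60 °C, in 50 mM Na-HEPES pH 8.0, 25 mM NaCl. Normalisation used pre-quench Cy3 and control constructs. Bootstrapped two-state fits gave melting temperature and folding enthalpy, combined by inverse variance across four replicates and with fitted temperatures raised by 9.35 °C to match UV melts.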

A short description of data set [2]: melting temperature; fluorescence melt of hairpins on a sequencing array, two-state fit, raised by 9.35 °C to match UV melts. Conditions: sodium 0.088 M. The essentials:
as §1

With GCGATGCGAAAGCGCCGC (((..((....))..))), the folding enthalpy in data set [1] was -30.5 kcal/mol. The Tm in data set [2] was found to be 62.1 °C.
GCGATGCGAAAGCTACGC (((..((....))..))): the folding enthalpy in data set [1] was -18.1 kcal/mol. Moreover, the Tm in data set [2] turned out to be 65 °C.
The corresponding values for GCGATGCGAAAGCTCCGC (((..((....))..))) are -19.9 kcal/mol and 52.5 °C.
For GCGATGCGAAAGCTTGGC ((.(.((....)).).)) the same measures were -15.1 kcal/mol and 43.8 °C.
For GCGATGGGAAACCATCAC (.(((((....))))).) the same measures were -15.9 kcal/mol and 43.1 °C.
For the sequence GCGATGGGAAACCGTCGC ((((.((....)).)))), in data set [1], the folding enthalpy was -50.2 kcal/mol. The Tm in data set [2] was found to be 58.9 °C.
Turning to GCGATGGGAAACTATCGC (((((.(....).))))), the folding enthalpy in data set [1] is -42 kcal/mol. In addition, the Tm in data set [2] worked out at 55.9 °C.
The corresponding values for GCGATGGGTCGC ((((....)))) are -23.4 kcal/mol and 54.4 °C.
As for GCGATGGTTCGC ((((....)))), in data set [1], the folding enthalpy is -24.5 kcal/mol. For the same sequence, the Tm in data set [2] was 49.8 °C.
The corresponding values for GCGATGTCGAAAGACCGC (((..(((....)))))) are -29.5 kcal/mol and 51 °C.
The corresponding values for GCGATGTCTCGC ((((....)))) are -19.6 kcal/mol and 48.6 °C.
As to GCGATGTTCGC ((((...)))), the folding enthalpy in data set [1] is -18.5 kcal/mol. In addition, the Tm in data set [2] was found to be 49.9 °C.
The corresponding values for GCGATTGCGAAAGCACGC (((..(((....)))))) are -20.1 kcal/mol and 51.4 °C.
For GCGATTGGAAACAACCGC (((.(((....))).))) the same measures were -32.7 kcal/mol and 48.4 °C.
Take GCGATTGTCGC ((((...)))): in data set [1], the folding enthalpy is -19.6 kcal/mol. Also, the Tm in data set [2] amounted to 48.2 °C.
With GCGCAAGGAAACCTACGC (((.(.(....).).))), the folding enthalpy in data set [1] was -16.4 kcal/mol. Besides, the Tm in data set [2] amounted to 34.6 °C.
The corresponding values for GCGCACGAAAGTGACCGC ((((((....)))..))) are -21.9 kcal/mol and 48.4 °C.
For GCGCACGAAAGTGCCGC ((((((....))).))) the same measures were -17.5 kcal/mol and 62 °C.
Turning to GCGCACGAAAGTGCTCGC ((((((....)))..))), the folding enthalpy in data set [1] is -13.5 kcal/mol. For the same sequence, the Tm in data set [2] came out at 48.4 °C.
The corresponding values for GCGCACGAAAGTGTCCGC ((((((....)))..))) are -18.6 kcal/mol and 48 °C.
On to GCGCACGGAAACGTACGC (((.(((....))).))), for which the folding enthalpy in data set [1] was -44.3 kcal/mol. Moreover, the Tm in data set [2] worked out at 56 °C.
The corresponding values for GCGCAGCGAAAGCAGGGC ((.(.((....)).).)) are -10.2 kcal/mol and 51.2 °C.
With GCGCAGCGAAAGCATCGC (((..((....))..))), in data set [1], the folding enthalpy is -9.43 kcal/mol. For the same sequence, in data set [2], the Tm amounted to 47.4 °C.
The corresponding values for GCGCAGCGAAAGCCGAGC ((.(.((....)).).)) are -9.37 kcal/mol and 46.7 °C.
For GCGCAGCGAAAGCTCAGC ((..(((....)))..)), the folding enthalpy in data set [1] is -7.58 kcal/mol. For the same sequence, the Tm in data set [2] was found to be 41 °C.
For GCGCAGGGAAACCCACGC (((..((....))..))) the same measures were -26.7 kcal/mol and 43.9 °C.
For GCGCAGGGAAACTTGCGC (((((.(....).))))) the same measures were -43.4 kcal/mol and 60.2 °C.
The corresponding values for GCGCATCGAAAGATCCGC (((.(((....))).))) are -28.5 kcal/mol and 47.8 °C.
GCGCATGGAAACACGCAC (.((.((....)).)).): the folding enthalpy in data set [1] was -13.8 kcal/mol. Moreover, the Tm in data set [2] came to 29 °C.
The corresponding values for GCGCCACCGAAAGGTCGC (((..(((....)))))) are -23.5 kcal/mol and 51.4 °C.
Take GCGCCAGGAAACCGGCGC (((((.(....).))))): the folding enthalpy in data set [1] was -22.8 kcal/mol. The Tm in data set [2] was determined as 69.1 °C.
For GCGCCAGGAAACTAGCGC ((((.((....)).)))) the same measures were -42.1 kcal/mol and 52.5 °C.
The corresponding values for GCGCCAGGAAACTGGTGC ((.((((....)))).)) are -30.6 kcal/mol and 65 °C.
For GCGCCCGGAAACAGGCGC (((((.(....).))))) the same measures were -31.7 kcal/mol and 66.7 °C.
Regarding GCGCCGCGAAAGCAGGGC ((.(.((....)).).)), the folding enthalpy in data set [1] is -13.1 kcal/mol. In data set [2], the Tm worked out at 57.4 °C.
For GCGCCGCGAAAGCCGGGC ((.(.((....)).).)) the same measures were -15.8 kcal/mol and 55.3 °C.
The corresponding values for GCGCCGCGAAAGCGCCGC (((.(((....))).))) are -22.4 kcal/mol and 65.2 °C.
For GCGCCTCGAAAGAGCCGC (((.(((....))).))) the same measures were -37.9 kcal/mol and 52.2 °C.
Consider GCGCGACGAAAGTCACGC (((.(((....))).))), for which the folding enthalpy in data set [1] was -36.3 kcal/mol. Moreover, the Tm in data set [2] amounted to 68.9 °C.
The corresponding values for GCGCGAGCGAAAGCTCGC (((..(((....)))))) are -6.17 kcal/mol and 69.1 °C.
As for GCGCGAGGAAACCCGCGC (((((.(....).))))), the folding enthalpy in data set [1] was -33.8 kcal/mol. Further, the Tm in data set [2] turned out to be 69.1 °C.
Regarding GCGCGCCCGAAAGGGCGC (((..(((....)))))), the folding enthalpy in data set [1] is -4.64 kcal/mol. For the same sequence, the Tm in data set [2] is 68.4 °C.
For GCGCGCGAAAGCGAACGC ((((((....)))..))) the same measures were -22.9 kcal/mol and 60 °C.
For GCGCGCGAAAGCGCCCGC ((((((....)))..))) the same measures were -9.74 kcal/mol and 45.8 °C.
The corresponding values for GCGCGCGAAAGCGGCCGC ((((((....)))..))) are -15.3 kcal/mol and 59 °C.
Consider GCGCGCGAAAGCGTACGC ((((((....)))..))), for which, in data set [1], the folding enthalpy was -17.5 kcal/mol. Besides, the Tm in data set [2] was 61.5 °C.
The corresponding values for GCGCGGCGAAAGCCATGC ((..(((....)))..)) are -16.4 kcal/mol and 53.3 °C.
For the sequence GCGCGGCGAAAGCCTTGC ((..(((....)))..)), the folding enthalpy in data set [1] was -16 kcal/mol. In addition, the Tm in data set [2] stood at 46.1 °C.
As to GCGCGGGGAAACCCGCAC (.(((((....))))).), the folding enthalpy in data set [1] is -8.32 kcal/mol. In data set [2], the Tm is 53.9 °C.
The corresponding values for GCGCTACCGAAAGGTCGC (((..(((....)))))) are -30.8 kcal/mol and 51.4 °C.
As to GCGCTACGAAAGTACCGC (((.(((....))).))), the folding enthalpy in data set [1] was -36.1 kcal/mol. In data set [2], the Tm is 48.5 °C.
GCGCTCCGAAAGGATCGC (((.(((....))).))): in data set [1], the folding enthalpy was -41 kcal/mol. For the same sequence, the Tm in data set [2] was found to be 59.2 °C.
The corresponding values for GCGCTCGAAAGAGCCCGC ((((((....)))..))) are -11.8 kcal/mol and 43.4 °C.
The corresponding values for GCGCTCGAAAGAGGCCGC ((((((....)))..))) are -16.5 kcal/mol and 47.5 °C.
The corresponding values for GCGCTCGAAAGAGTTCGC ((((((....)))..))) are -22.1 kcal/mol and 43.8 °C.
For GCGCTCGGAAACAAGCGC (((((.(....).))))), the folding enthalpy in data set [1] is -46.7 kcal/mol. The Tm in data set [2] is 55.9 °C.
The corresponding values for GCGCTCGGAAACGAGCAC (.(((((....))))).) are -10.4 kcal/mol and 51.5 °C.
For GCGCTCGGAAACGGGTGC ((.(.((....)).).)) the same measures were -53.1 kcal/mol and 51.6 °C.
In the case of GCGCTGACGAAAGTCCGC (((..(((....)))))), the folding enthalpy in data set [1] is -25.1 kcal/mol. The Tm in data set [2] worked out at 51 °C.
The corresponding values for GCGCTGCGAAAGCCGTGC ((.(.((....)).).)) are -21.5 kcal/mol and 51.9 °C.
The corresponding values for GCGCTGCGAAAGCGGTGC ((.(.((....)).).)) are -31.8 kcal/mol and 66.7 °C.
For GCGCTGGGAAACTAGCGC (((((.(....).))))) the same measures were -32.4 kcal/mol and 67.1 °C.
As for GCGCTTCGAAAGAATCGC (((.(((....))).))), the folding enthalpy in data set [1] is -41.3 kcal/mol. Also, the Tm in data set [2] came out at 51.8 °C.
For GCGCTTGGAAACAGGCGC ((((.((....)).)))) the same measures were -40.6 kcal/mol and 61.7 °C.
The corresponding values for GCGGAAACCCGC ((((....)))) are -20.9 kcal/mol and 50.2 °C.
For GCGGAAAGCCGC ((((....)))) the same measures were -16.3 kcal/mol and 48.5 °C.
For the sequence GCGGAAATCCGC ((((....)))), in data set [1], the folding enthalpy is -20.4 kcal/mol. Moreover, the Tm in data set [2] is 51.6 °C.
For GCGGAACGAAAGTTGCGC (((.(((....))).))) the same measures were -35.6 kcal/mol and 67.9 °C.
For GCGGAACGAAAGTTTCGC (((.(((....))).))) the same measures were -51.9 kcal/mol and 64.8 °C.
The corresponding values for GCGGAACGCCGC ((((....)))) are -9.84 kcal/mol and 58.4 °C.
With GCGGAAGACCGC ((((....)))), the folding enthalpy in data set [1] is -18.5 kcal/mol. The Tm in data set [2] stood at 52.8 °C.
For GCGGAAGCCGC ((((...)))) the same measures were -15.7 kcal/mol and 55.8 °C.
For GCGGAAGTCCGC ((((....)))) the same measures were -20.9 kcal/mol and 56 °C.
The corresponding values for GCGGAATACCGC ((((....)))) are -21.9 kcal/mol and 54.2 °C.
